Measured values: paper PMC9476207 (ACS Omega, 2022)

How the values were obtained:
Test in all cases: NCI-60 single-dose antiproliferative screen
Format in all cases: cell-based
SK-MEL-5 = settings: Homo sapiens, SK-MEL-5, 48 h, read-out: growth percent
Outline: (§1)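 Cells grown in RPMI 1640 with 5% FBS and 2 mM L-glutamine, plated and held 24 h at 37 °C; time-zero plates TCA-fixed. DMSO stocks were diluted in gentamicin-containing medium to a final 10^-5 M, with a DMSO-only control. Exposure 48 h, 5% CO2. Adherent cells TCA-fixed 1 h at 4 °C, stained with 0.4% SRB, solubilised in 10 mM Trizma base, read at 515 nm. Growth percent derived from ODtzero, ODtest and ODctrl.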

MALME-3M = settings: Homo sapiens, 48 h, read-out: growth percent
Outline: (§2)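 NCI-60 protocol. Lines were grown in RPMI 1640 with 5% FBS and 2 mM L-glutamine, plated and incubated 24 h at 37 °C; time-zero plates were TCA-fixed. The test compound was dissolved in DMSO, diluted in medium with 50 μg/mL gentamicin and given once at a final 10^-5 M (DMSO control) for 48 h. Cells were fixed with cold TCA (1 h, 4 °C) and stained with 0.4% SRB in 1% acetic acid for 10 min. Dye was dissolved in 10 mM Trizma base and read at 515 nm. Growth percent was calculated from time-zero, test and control ODs.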

OVCAR-4 = settings: Homo sapiens, OVCAR-4, 48 h, read-out: growth percent
Outline: as §2

KM12 = settings: Homo sapiens, KM12, 48 h, read-out: growth percent
Outline: as §2

HCC-2998 = settings: Homo sapiens, HCC 2998, 48 h, read-out: growth percent
Outline: as §2

OVCAR-8 = settings: Homo sapiens, OVCAR-8, 48 h, read-out: growth percent
Outline: as §2

NCI-H226 = settings: Homo sapiens, NCI-H226, 48 h, read-out: growth percent
Outline: as §2

RXF 393 = settings: Homo sapiens, RXF 393, 48 h, read-out: growth percent
Outline: as §2

TK-10 = settings: Homo sapiens, TK-10, 48 h, read-out: growth percent
Outline: as §1

CCRF-CEM = settings: Homo sapiens, 48 h, read-out: growth percent
Outline: as §2

NCI-H23 = settings: Homo sapiens, NCI-H23, 48 h, read-out: growth percent
Outline: as §2

SF-539 = settings: Homo sapiens, SF-539, 48 h, read-out: growth percent
Outline: as §1

UACC-257 = settings: Homo sapiens, UACC-257, 48 h, read-out: growth percent
Outline: as §1

MDA-MB-435 = settings: Homo sapiens, MDA-MB-435, 48 h, read-out: growth percent
Outline: as §2

CAKI-1 = settings: Homo sapiens, CAKI-1, 48 h, read-out: growth percent
Outline: as §2

COLO205 = settings: Homo sapiens, COLO 205, 48 h, read-out: growth percent
Outline: as §2

SR = settings: Homo sapiens, 48 h, read-out: growth percent
Outline: as §1

OVCAR-5 = settings: Homo sapiens, OVCAR-5, 48 h, read-out: growth percent
Outline: as §2

NCI-H522 = settings: Homo sapiens, NCI-H522, 48 h, read-out: growth percent
Outline: as §2

SK-MEL-2 = settings: Homo sapiens, SK-MEL-2, 48 h, read-out: growth percent
Outline: as §1

UACC-62 = settings: Homo sapiens, UACC-62, 48 h, read-out: growth percent
Outline: as §1

HOP-62 = settings: Homo sapiens, HOP-62, 48 h, read-out: growth percent
Outline: as §2

NCI/ADR-RES = settings: Homo sapiens, 48 h, read-out: growth percent
Outline: as §2

SW-620 = settings: Homo sapiens, SW-620, 48 h, read-out: growth percent
Outline: as §1

SK-MEL-28 = settings: Homo sapiens, SK-MEL-28, 48 h, read-out: growth percent
Outline: as §1

SK-OV-3 = settings: Homo sapiens, SK-OV-3, 48 h, read-out: growth percent
Outline: as §1

K-562 = settings: Homo sapiens, K562, 48 h, read-out: growth percent
Outline: as §2

DU-145 = settings: Homo sapiens, DU-145, 48 h, read-out: growth percent
Outline: as §2

SN12C = settings: Homo sapiens, 48 h, read-out: growth percent
Outline: as §1

M14 = settings: Homo sapiens, M14, 48 h, read-out: growth percent
Outline: as §2

T-47D = settings: Homo sapiens, T47D, 48 h, read-out: growth percent
Outline: as §1

RPMI-8226 = settings: Homo sapiens, RPMI-8226, 48 h, read-out: growth percent
Outline: as §2

SF-268 = settings: Homo sapiens, SF-268, 48 h, read-out: growth percent
Outline: as §2

HS 578T = settings: Homo sapiens, 48 h, read-out: growth percent
Outline: as §2

SNB-75 = settings: Homo sapiens, SNB-75, 48 h, read-out: growth percent
Outline: as §1

A549/ATCC = settings: Homo sapiens, A549, 48 h, read-out: growth percent
Outline: as §2

COc1cc(CNC(=O)CCCC/C=C/C(C)C)ccc1OCc1cn(-c2ccc(C#N)cc2)nn1 [14j, (E)-N-(4-((1-(4-Cyanophenyl)-1H-1,2,3-triazol-4-yl)methoxy)-3-methoxybenzyl)-8-methylnon-6-enamide]
activity at 10 µM (SK-MEL-5): 87% | activity at 10 µM (MALME-3M): 102% | activity at 10 µM (OVCAR-4): 94.9% | activity at 10 µM (KM12): 91.5% | activity at 10 µM (HCC-2998): 94.5% | activity at 10 µM (OVCAR-8): 63.3% | activity at 10 µM (NCI-H226): 100% | activity at 10 µM (RXF 393): 90.8% | activity at 10 µM (TK-10): 91.8% | activity at 10 µM (CCRF-CEM): 86.2% | activity at 10 µM (NCI-H23): 72.1% | activity at 10 µM (SF-539): 94.5% | activity at 10 µM (UACC-257): 94.3% | activity at 10 µM (MDA-MB-435): 108% | activity at 10 µM (CAKI-1): 74.6% | activity at 10 µM (COLO205): 117% | activity at 10 µM (SR): 76.3% | activity at 10 µM (OVCAR-5): 95.3% | activity at 10 µM (NCI-H522): 88.2% | activity at 10 µM (SK-MEL-2): 98.4% | activity at 10 µM (UACC-62): 81.8% | activity at 10 µM (HOP-62): 103% | activity at 10 µM (NCI/ADR-RES): 79.7% | activity at 10 µM (SW-620): 98% | activity at 10 µM (SK-MEL-28): 105% | activity at 10 µM (SK-OV-3): 88.2% | activity at 10 µM (K-562): 75.4% | activity at 10 µM (DU-145): 44.4% | activity at 10 µM (SN12C): 98.3% | activity at 10 µM (M14): 95.3% | activity at 10 µM (T-47D): 76.8% | activity at 10 µM (RPMI-8226): 65.4% | activity at 10 µM (SF-268): 90.9% | activity at 10 µM (HS 578T): 95% | activity at 10 µM (SNB-75): 94.2% | activity at 10 µM (A549/ATCC): 84.8%

COc1cc(CNC(=O)C[C@H](C)CCC=C(C)C)ccc1OCc1cn(-c2ccc(Cl)cc2)nn1 [18b, (R)-N-(4-((1-(4-Chlorophenyl)-1H-1,2,3-triazol-4-yl)methoxy)-3-methoxybenzyl)-3,7-dimethyloct-6-enamide]
activity at 10 µM (SK-MEL-5): 62.8% | activity at 10 µM (MALME-3M): 68.3% | activity at 10 µM (OVCAR-4): 52.7% | activity at 10 µM (KM12): 87.7% | activity at 10 µM (HCC-2998): 75.9% | activity at 10 µM (OVCAR-8): 49.1% | activity at 10 µM (NCI-H226): 63.8% | activity at 10 µM (RXF 393): 56.1% | activity at 10 µM (TK-10): 95.6% | activity at 10 µM (CCRF-CEM): 92.9% | activity at 10 µM (NCI-H23): 64.9% | activity at 10 µM (SF-539): 67.7% | activity at 10 µM (UACC-257): 85.5% | activity at 10 µM (MDA-MB-435): 84.9% | activity at 10 µM (CAKI-1): 45.9% | activity at 10 µM (COLO205): 91.1% | activity at 10 µM (SR): 65.8% | activity at 10 µM (OVCAR-5): 80.7% | activity at 10 µM (NCI-H522): 62.9% | activity at 10 µM (SK-MEL-2): 83.6% | activity at 10 µM (UACC-62): 65.7% | activity at 10 µM (HOP-62): 61.5% | activity at 10 µM (NCI/ADR-RES): 48% | activity at 10 µM (SW-620): 76.8% | activity at 10 µM (SK-MEL-28): 87% | activity at 10 µM (SK-OV-3): 72.1% | activity at 10 µM (K-562): 53.5% | activity at 10 µM (DU-145): 82.8% | activity at 10 µM (SN12C): 67.7% | activity at 10 µM (M14): 90.8% | activity at 10 µM (T-47D): 52.5% | activity at 10 µM (RPMI-8226): 75.3% | activity at 10 µM (SF-268): 95.4% | activity at 10 µM (HS 578T): 71.4% | activity at 10 µM (SNB-75): 41.6% | activity at 10 µM (A549/ATCC): 57.1%

COc1cc(CNC(=O)CCCC/C=C/C(C)C)ccc1OCc1cn(-c2ccc(C)cc2)nn1 [14n, (E)-N-(3-Methoxy-4-((1-(p-tolyl)-1H-1,2,3-triazol-4-yl)methoxy)benzyl)-8-methylnon-6-enamide]
activity at 10 µM (SK-MEL-5): 86.8% | activity at 10 µM (MALME-3M): 110% | activity at 10 µM (OVCAR-4): 88.8% | activity at 10 µM (KM12): 96% | activity at 10 µM (HCC-2998): 108% | activity at 10 µM (OVCAR-8): 76.5% | activity at 10 µM (NCI-H226): 75.8% | activity at 10 µM (RXF 393): 102% | activity at 10 µM (TK-10): 101% | activity at 10 µM (CCRF-CEM): 87.3% | activity at 10 µM (NCI-H23): 87.9% | activity at 10 µM (SF-539): 100% | activity at 10 µM (UACC-257): 88.2% | activity at 10 µM (MDA-MB-435): 109% | activity at 10 µM (CAKI-1): 88.5% | activity at 10 µM (COLO205): 115% | activity at 10 µM (SR): 75.5% | activity at 10 µM (OVCAR-5): 108% | activity at 10 µM (NCI-H522): 62.1% | activity at 10 µM (SK-MEL-2): 91.9% | activity at 10 µM (UACC-62): 70.2% | activity at 10 µM (HOP-62): 86.4% | activity at 10 µM (NCI/ADR-RES): 87.4% | activity at 10 µM (SW-620): 102% | activity at 10 µM (SK-MEL-28): 114% | activity at 10 µM (SK-OV-3): 94.4% | activity at 10 µM (K-562): 80% | activity at 10 µM (DU-145): 97% | activity at 10 µM (SN12C): 89.3% | activity at 10 µM (M14): 93.3% | activity at 10 µM (T-47D): 77.4% | activity at 10 µM (RPMI-8226): 74.1% | activity at 10 µM (SF-268): 81.7% | activity at 10 µM (HS 578T): 89.7% | activity at 10 µM (SNB-75): 99.5% | activity at 10 µM (A549/ATCC): 84%

COc1cc(CNC(=O)CCCC/C=C/C(C)C)ccc1OCc1cn(-c2ccc(C(F)(F)F)cc2)nn1 [14g, (E)-N-(3-Methoxy-4-((1-(4-(trifluoromethyl)phenyl)-1H-1,2,3-triazol-4-yl)methoxy)benzyl)-8-methylnon-6-enamide]
activity at 10 µM (SK-MEL-5): 97.1% | activity at 10 µM (MALME-3M): 99.7% | activity at 10 µM (OVCAR-4): 98.6% | activity at 10 µM (KM12): 81.2% | activity at 10 µM (HCC-2998): 94.8% | activity at 10 µM (OVCAR-8): 41.1% | activity at 10 µM (NCI-H226): 53.6% | activity at 10 µM (RXF 393): 90.2% | activity at 10 µM (TK-10): 20.4% | activity at 10 µM (CCRF-CEM): 68.8% | activity at 10 µM (NCI-H23): 94.6% | activity at 10 µM (SF-539): 81.9% | activity at 10 µM (UACC-257): 98.2% | activity at 10 µM (MDA-MB-435): 107% | activity at 10 µM (CAKI-1): 85.8% | activity at 10 µM (COLO205): 72.6% | activity at 10 µM (SR): 70.4% | activity at 10 µM (OVCAR-5): 96.6% | activity at 10 µM (NCI-H522): 75.6% | activity at 10 µM (SK-MEL-2): 95.1% | activity at 10 µM (UACC-62): 84.3% | activity at 10 µM (HOP-62): 64.6% | activity at 10 µM (NCI/ADR-RES): 48.2% | activity at 10 µM (SW-620): 41.3% | activity at 10 µM (SK-MEL-28): 107% | activity at 10 µM (SK-OV-3): 91.3% | activity at 10 µM (K-562): 76.3% | activity at 10 µM (DU-145): 62.2% | activity at 10 µM (SN12C): 65.6% | activity at 10 µM (M14): 97.5% | activity at 10 µM (T-47D): 84.5% | activity at 10 µM (RPMI-8226): 53.4% | activity at 10 µM (SF-268): 87.8% | activity at 10 µM (HS 578T): 70.7% | activity at 10 µM (SNB-75): 49.7% | activity at 10 µM (A549/ATCC): 49%
